Screens from PubChem.
CASP6 VEID inh – blocks human caspase-6 cleavage activity; purified caspase-6, Z-VEID-R110 cleavage fluorescence; inhibition, % at 12.5 µM; AID 686996; actives 0.53% (n = 350,000);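 active means mean inhibition across replicates at least about 35%, with every replicate also reaching that limit, limit read from the data; inconclusive means only one of the two criteria met; inactive means neither criterion met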;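 further: 0% = median of neutral control wells and 100% = no fluorescence left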
Target sequence (P55212 24-179 limits assumed): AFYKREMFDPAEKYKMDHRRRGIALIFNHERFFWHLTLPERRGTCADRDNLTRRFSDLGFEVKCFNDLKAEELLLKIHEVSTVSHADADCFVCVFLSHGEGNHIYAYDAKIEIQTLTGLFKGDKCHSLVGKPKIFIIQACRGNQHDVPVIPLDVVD
Target sequence (P55212 194-293 limits assumed): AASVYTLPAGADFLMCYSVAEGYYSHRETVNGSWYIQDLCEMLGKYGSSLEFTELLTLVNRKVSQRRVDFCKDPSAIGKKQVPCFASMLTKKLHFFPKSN
esBAF inh – blocks esBAF chromatin remodeling in mouse ES cells; Bmi1-luciferase knock-in reporter, 24 h; 100% = twice the neutral-well signal; reporter increase, % at 12.5 µM; actives 2% (n = 350,000); AID 602393; in the data active means activation above about 40%; inconclusive means no clear call, values can overlap the other calls;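 further: 0% = median of the plate's neutral control wells and 100% = double that signal; a rise in the Bmi1 reporter signal indicates esBAF inhibition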
Xi reactivation – reactivates the inactive X chromosome in mouse fibroblasts; XiGFP mouse fibroblasts, % GFP-positive cells imaging, 3 d; cells co-treated with 5-aza-dC sensitizer; scaled so ellipticine positive control = 100%; activation, % at 7.58 µM; actives 0.055% (n = 360,000); AID 743238;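 active means mean normalized replicate activation at least 10% and every replicate at or above 10%; inconclusive means only one of the two criteria met; inactive means mean below 10% and not all replicates reach 10%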;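 further: 0% = median of on-plate neutral control wells and 100% = ellipticine 6 µM median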
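Material: SV40-immortalized XiGFP fibroblast cells, line 68-5-11 | Buffer or medium: DMEM containing 5-aza-dC | Dosing: One concentration, pinned | Times: 3 d treatment, 15 min room-temperature fixation | Controls: Ellipticine 6 µM positive control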
MITF TRPM1 HTS – MITF TRPM1 promoter activation in melanoma cells | activation, % at 12.5 µM | SK-MEL-5 TRPM1-promoter luciferase, 24 h; % of positive control, neutral wells = 0 | actives 0.75% (n = 300,000) | AID 588334;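 active means mean activation of at least 80% with every replicate also reaching 80%; inconclusive means mean reaches 80% but some replicate falls short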;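 further: 0% = neutral control wells and 100% = parthenolide positive control wells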
NSD2 HMT inh – inhibitors of human histone methyltransferase NSD2 | NSD2 peptide methylation, AlphaScreen, 120 min | inhibition, % at 12.5 µM | actives 0.54% (n = 310,000) | AID 743445; in the data active means inhibition above about 50%
Wnt bcat act – activates Wnt/beta-catenin signaling in a reporter cell assay; activation, % at 9.35 µM; activator, plate reader; actives 1.2% (n = 300,000); in the data active means activation above about 30%, passing the limit was not always enough; inconclusive means no clear call, values can overlap the other calls;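 further: 0% = neutral control wells and 100% = positive control wells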
* = called active by the depositor. Rows were chosen to be rich in hits. Some 3% of all compounds tested hit in one or more screens of this group.

How did Cc1ccc(NC(=O)/C(C#N)=N/Nc2ccc(C(=O)O)cc2)c(C)c1 do in these assays?
CASP6 VEID inh: 0; Xi reactivation: 0; MITF TRPM1 HTS: 0; NSD2 HMT inh: -3; Wnt bcat act: 44*

What do the screens show for `O=C(OCC(=O)c1ccc[nH]1)c1ccc([N+](=O)[O-])cc1`?
CASP6 VEID inh: 0; esBAF inh: 4; Xi reactivation: 0; MITF TRPM1 HTS: 1; NSD2 HMT inh: -1; Wnt bcat act: -1

Results for CCCCc1nnc(NC(=O)c2oc3ccc(OC)cc3c2C)s1 ?
CASP6 VEID inh: 8; esBAF inh: 28; Xi reactivation: 1; MITF TRPM1 HTS: 55; NSD2 HMT inh: -3; Wnt bcat act: 8

What do the screens show for `CCOC(=O)C1(NC(=O)C2(NC(=O)CN3C(=O)c4ccccc4C3=O)CCCC2)CCCC1`?
CASP6 VEID inh: -1; esBAF inh: -3; Xi reactivation: 0; MITF TRPM1 HTS: -2; NSD2 HMT inh: -2; Wnt bcat act: 47*

What do the screens show for `CO[C@@H]1CN(C)C(=O)c2cc(NC(=O)c3ccc(F)cc3)ccc2OC[C@@H](C)N(C(=O)c2ccc(F)cc2)C[C@@H]1C`?
CASP6 VEID inh: -2; esBAF inh: 5; Xi reactivation: 0

How did O=C(N/N=C/c1oc(O)c2ccccc12)c1ccccc1O do in these assays?
CASP6 VEID inh: 37*; esBAF inh: 18; Xi reactivation: 0; MITF TRPM1 HTS: -8; NSD2 HMT inh: 1

Results for O=C(NCC(=O)N1CCN(Cc2ccccc2)CC1)c1cccs1 ?
CASP6 VEID inh: 0; esBAF inh: 49*; Xi reactivation: 0; MITF TRPM1 HTS: 46; NSD2 HMT inh: -1; Wnt bcat act: -2

How did C[C@@H]1CN([C@H](C)CO)C(=O)c2cc(C3=CCCCC3)cnc2O[C@@H]1CN(C)C(=O)Cc1cccnc1 do in these assays?
CASP6 VEID inh: 2; esBAF inh: 4; Xi reactivation: -1

What do the screens show for `C/C=C/c1cnc2c(c1)C(=O)N([C@@H](C)CO)C[C@@H](C)[C@H](CN(C)C(=O)Cc1ccccc1)O2`?
CASP6 VEID inh: 3; esBAF inh: -3; Xi reactivation: 1

How did COc1cc(/C=C2\Oc3cc(O)ccc3C2=O)ccc1O do in these assays?
CASP6 VEID inh: -1; esBAF inh: 46*; MITF TRPM1 HTS: 78; Wnt bcat act: 4

What do the screens show for `CC(C)CC#Cc1cnc2c(c1)C(=O)N([C@H](C)CO)C[C@H](C)[C@H](CN(C)Cc1ccccc1)O2`?
CASP6 VEID inh: 0; Xi reactivation: 0

What do the screens show for `CCOC(=O)c1[nH]c2c(c1C)C(=O)CC(c1ccco1)C2` (stereo not drawn)?
CASP6 VEID inh: 33; esBAF inh: -13; Xi reactivation: 1; MITF TRPM1 HTS: -22; Wnt bcat act: -22

How did COc1cccc(C2=CC(c3cccc(OC)c3OC)n3nnnc3N2)c1 (stereo not drawn) do in these assays?
esBAF inh: 47*; MITF TRPM1 HTS: 12

How did C[C@@H](NC(=O)C[C@H]1CC[C@@H]2[C@H](COC[C@H](O)CN2C(=O)Nc2cccc(F)c2)O1)c1ccccc1 do in these assays?
CASP6 VEID inh: -1; esBAF inh: 22; Xi reactivation: 0

How did CN(Cc1cnn(C)c1)C(=O)c1cc(COc2c(F)cccc2F)on1 do in these assays?
CASP6 VEID inh: 1; esBAF inh: 47*; Xi reactivation: 0; MITF TRPM1 HTS: 15; NSD2 HMT inh: 1

Results for Cc1ccccc1OCc1nc2ccccc2n1C ?
CASP6 VEID inh: -3; esBAF inh: inconclusive; Xi reactivation: 0; MITF TRPM1 HTS: 61; NSD2 HMT inh: 0; Wnt bcat act: 19

How did Cc1ccc(NC(=O)NC2CCCCC2)cc1Cl do in these assays?
esBAF inh: 85*; MITF TRPM1 HTS: inconclusive; NSD2 HMT inh: -9

What do the screens show for `O=C(Cc1ccccc1)N1CC2(C1)[C@H](c1ccccc1)[C@H](CO)N2C(=O)c1cccnc1`?
Xi reactivation: 0

What do the screens show for `O=c1[nH]c2ccccc2nc1/C=C(\O)c1cccs1`?
Xi reactivation: 0; MITF TRPM1 HTS: 35; NSD2 HMT inh: -1; Wnt bcat act: 37*

How did CCOc1cccc(C(=O)NC(=S)Nc2ccccc2)c1 do in these assays?
CASP6 VEID inh: 1; Xi reactivation: 0; MITF TRPM1 HTS: 93*; NSD2 HMT inh: 1; Wnt bcat act: 5

What do the screens show for `CCOc1ccc(C(=O)Nc2ccc(Cl)cn2)cc1Cl`?
esBAF inh: 132*; MITF TRPM1 HTS: 103*; NSD2 HMT inh: -2; Wnt bcat act: inconclusive

Results for CO[C@@H]1CN(C)C(=O)c2ccc(NC(=O)Nc3cccc(F)c3)cc2OC[C@@H](C)N(C(=O)C2CC2)C[C@H]1C ?
esBAF inh: 0; Xi reactivation: 0
